Hits are enriched below; roughly 1.8% of the tested compounds scored in any of these assays.
Rin1 Abl inh: inhibitors of human Rin1-Abl protein interaction; inhibition, % at 7.35 µM; AID 588664; TR-FRET Rin1/Abl binding, biochemical; P00519+Q13671; 360,000 tested, 0.4% active; in the data active means inhibition above about 5%, passing the limit was not always enough
NR1D1 modulator: modulators of human Rev-erb alpha DNA binding | 370,000 tested, 0.79% active | P20393 | Rev-erbα–FITC-DNA binding, fluorescence polarization, 90 min | AID 1259318 | activity, % at 10 µM;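 active means activity above about 14%, limit read from the data; passing the limit was not always enough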;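 further: 0% = DMSO wells with 35 nM protein and 100% = DMSO wells with 750 nM protein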
Target sequence (P20393 whole entry, looked up): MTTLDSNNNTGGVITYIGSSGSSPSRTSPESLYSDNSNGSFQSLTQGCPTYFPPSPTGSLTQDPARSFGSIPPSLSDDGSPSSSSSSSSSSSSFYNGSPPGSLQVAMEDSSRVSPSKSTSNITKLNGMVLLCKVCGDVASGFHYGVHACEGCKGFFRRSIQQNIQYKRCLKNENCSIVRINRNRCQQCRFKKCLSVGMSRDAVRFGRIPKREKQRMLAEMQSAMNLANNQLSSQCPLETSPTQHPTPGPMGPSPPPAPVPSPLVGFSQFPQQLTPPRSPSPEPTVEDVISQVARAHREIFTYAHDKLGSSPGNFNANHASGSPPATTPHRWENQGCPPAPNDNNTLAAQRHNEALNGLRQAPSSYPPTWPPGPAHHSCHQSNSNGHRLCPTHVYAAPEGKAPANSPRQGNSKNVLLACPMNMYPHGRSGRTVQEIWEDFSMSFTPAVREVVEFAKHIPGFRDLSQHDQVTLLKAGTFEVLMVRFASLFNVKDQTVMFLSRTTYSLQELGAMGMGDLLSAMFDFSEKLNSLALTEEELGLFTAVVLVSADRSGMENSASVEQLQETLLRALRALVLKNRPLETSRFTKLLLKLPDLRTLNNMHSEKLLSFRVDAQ
TbMetRS inhib: Trypanosoma brucei MetRS inhibition. inhibition, % at 11.9 µM. purified T. brucei MetRS, ATP depletion, Kinase-Glo luminescence. 360,000 tested, 0.4% active. AID 624268;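 active means inhibition above a per-plate cutoff of the control wells' mean inhibition plus 3 SD, cut at about 5.5% in these data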;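 further: 0% = DMSO wells median and 100% = median of wells with control inhibitor compound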
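System: purified T. brucei MetRS enzyme / Detection: Kinase-Glo luciferase luminescence reporting remaining unconsumed ATP / Medium: HEPES buffer with MgCl2, KCl, DTT, spermine, BSA, pyrophosphatase / Replication: singlicate, one well per compound / Evaluation: percent inhibition relative to median high and low control wells / Schedule: 2 h aminoacylation at 25 °C after 15 min preincubation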
PG9 Ab binder: binds the HIV-1 gp120 antibody PG9 | TR-FRET gp120-PG9 antibody binding | inhibition, % at 6.7 µM | 360,000 tested, 0.43% active; in the data active means inhibition above about 8.5%
TbMetRS confirm: confirmation of Trypanosoma brucei MetRS inhibitors | shares compounds with TbMetRS inhib | T. brucei MetRS enzyme, luminescence (ATP depletion) | inhibition, % at 11.9 µM | 1,400 tested, 93% active | AID 624412; in the data active means inhibition above about 7%
Jurkat tox: counter-screen for T. brucei MetRS inhibitors: Jurkat cell cytotoxicity; shares compounds with TbMetRS inhib; Jurkat cells viability, ATP luminescence; inhibition, % at 8.3 µM; 1,400 tested, 12% active; in the data active means inhibition above about 15%;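 further: 0% = vehicle and 100% = reference inhibitor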
TbMetRS FP orth: T. brucei MetRS inhibition, orthogonal assay; shares compounds with TbMetRS inhib; purified T. brucei MetRS, fluorescence polarization; inhibition, % at 11.9 µM; 1,400 tested, 44% active; AID 651607; in the data active means inhibition above about 17%;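 further: 0% = vehicle wells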
Numbers without * were called inactive; x = no result shown.

SMILES | Rin1 Abl inh | NR1D1 modulator | TbMetRS inhib | PG9 Ab binder | TbMetRS confirm | Jurkat tox | TbMetRS FP orth
COc1cccc(-c2cnc(C(O)c3cc(Cl)cc(Cl)c3)[nH]2)c1 (configuration not stated) | -2.6 | 9.3 | 54.5* | -0.1 | 77.5* | 1.4 | 56.9*
CCN1C(=O)C(CC(=O)Nc2ccc(OC)cc2)N(CCc2ccccc2F)C1=S (configuration not stated) | -1.9 | -0.3 | 33.5* | -2.1 | 33.6* | 18.1* | 21.3*
O=C(CSCc1nc2ccccc2[nH]1)N1CCN(c2cccc(Cl)c2)CC1 | -2.9 | -2.2 | 13.2* | -1.8 | 26.1* | 3.3 | 11.0
O=C(OC(C(=O)c1c[nH]c2ccccc12)c1ccccc1)c1cnccn1 (configuration not stated) | -2.6 | 2.6 | 14.6* | -1.0 | 27.1* | -4.4 | 17.4*
CCCc1cc(=O)oc2cc(C)cc(OCC(=O)NC(Cc3c[nH]c4ccc(O)cc34)C(=O)O)c12 (configuration not stated) | 0.9 | 0.8 | 7.0* | -2.0 | 11.9* | -2.6 | -1.4
COc1ccc(NC(=O)/C(C#N)=C/c2ccc(Br)o2)cc1 | 6.0 | -25.7 | 0.0 | 0.5 | x | x | x
C=CCN1C(=O)[C@@H](CC(=O)N2CCSCC2)[C@]2(C(=O)OC)CCCCC=C12 | x | -8.5 | x | x | x | x | x
Cc1ccc2[nH]c3c(NCCCN4CCCC4=O)ncnc3c2c1 | 1.7 | 2.9 | 20.6* | -1.0 | 35.7* | 1.5 | 25.3*
COc1cc(CNCCN2CCOCC2)ccc1OCc1ccc(Cl)cc1Cl | 1.2 | 5.4 | 7.0* | -0.8 | 15.2* | 16.5* | 7.5
COc1cc(CNc2ncnc3c2[nH]c2ccc(C)cc23)cc(OC)c1 | -0.4 | -2.9 | 75.4* | 0.8 | 83.9* | 6.7 | 80.1*
Nc1c(S(=O)(=O)c2ccccc2)c2nc3ccccc3nc2n1CCN1CCOCC1 | -2.2 | -1.3 | -0.6 | 1.4 | x | x | x
COCc1cc(C)n(CC(=O)Nc2ccccc2OC)c(=O)c1C#N | 0.1 | 1.8 | -0.5 | -1.8 | x | x | x
COCCCNC(=S)NNC(=O)c1ccc(S(=O)(=O)N2CCC(C)CC2)cc1 | -2.8 | 0.0 | 58.7* | -1.2 | 80.5* | 3.0 | 50.0*
CC(=O)c1nn(-c2ccccc2)cc1C(=O)c1cccc(Br)c1 | 1.6 | -2.1 | -0.3 | 0.0 | x | x | x
O=C(Cc1ccccc1)Nc1nonc1NC(=O)c1ccccc1 | 2.3 | -3.5 | 9.1* | -1.5 | 16.2* | 3.8 | 10.3
CCN(CC)S(=O)(=O)c1cc(C(=O)N(C)CC(=O)Nc2ccc(Cl)cc2)ccc1Cl | -1.6 | -0.8 | 43.4* | 1.4 | 57.3* | 1.3 | 23.7*
CC1(C)C2CCC1(CS(=O)(=O)NCc1ccc(Cl)cc1Cl)C(=O)C2 (configuration not stated) | 4.4 | 2.2 | 7.6* | -3.0 | 20.8* | -0.6 | 4.4
CCOCCCNc1ncnc2c1[nH]c1ccccc12 | -0.3 | -2.4 | 54.6* | 1.1 | 76.4* | 13.1 | 51.6*
COc1ccc(NC(=O)CC2C(=O)N(C)C(=S)N2Cc2ccco2)cc1 (configuration not stated) | -1.4 | -1.4 | -0.2 | -2.0 | x | x | x
CN(CCOC(=O)CC1C=CCC1)C1CN(Cc2cn(Cc3ccccc3Cl)nn2)S(=O)(=O)C1 (configuration not stated) | x | -2.1 | x | x | x | x | x
CCOC(=O)c1cccc(NC(=O)CCNS(=O)(=O)c2cc(Br)cnc2N)c1 | -0.3 | -4.0 | 0.0 | -1.3 | x | x | x
CCOC(=O)[C@]12CCCC=C1N(Cc1ccc(OC)cc1)C(=O)[C@@H]2CC(=O)N1CCCCC1 | x | -11.5 | x | x | x | x | x
Cc1cc(NC(=O)CSc2nc3ccccc3c(=O)n2Cc2ccccc2)no1 | -2.9 | 15.2 | 0.6 | 1.2 | x | x | x
O=C(Nn1c(-c2ccc(Br)cc2)nc2ccccc2c1=O)c1ccc([N+](=O)[O-])cc1 | -0.1 | -1.9 | 8.7* | 0.1 | 18.1* | 5.6 | 4.2
Cc1cc(SCC(=O)N/N=C/c2ccc(O)c(O)c2O)c(C)cc1Br | 3.0 | -2.7 | 76.4* | 1.4 | 103.5* | 56.1* | 84.3*
SMILES | Rin1 Abl inh | NR1D1 modulator | TbMetRS inhib | PG9 Ab binder | TbMetRS confirm | Jurkat tox | TbMetRS FP orth
Cc1nnsc1C(=O)N1CCCC(C)(C(=O)NS(=O)(=O)C2CC2)C1 (configuration not stated) | 0.1 | 2.9 | -0.3 | -0.8 | x | x | x
O=C1c2cccc3c(N4CCCCC4)ccc(c23)C(=O)N1c1ccc(O)cc1 | -0.2 | -0.1 | 1.1 | -4.1 | x | x | x
CCN=C1NC(c2cccc(F)c2)C(C(=O)OC)=C(C)N1Cc1ccccc1C(F)(F)F (configuration not stated) | x | 1.8 | x | 1.3 | x | x | x
Cc1cc(C)cc(NC(=O)c2sc3nc4n(c(=O)c3c2C)CCC4)c1 | 0.7 | 0.5 | -0.2 | 0.3 | x | x | x
N#C/C(=C\C=C\c1ccccc1[N+](=O)[O-])C(=O)NCc1ccccc1 | -0.5 | -1.2 | 12.8* | 0.2 | 30.2* | 77.4* | 12.1
CCOc1ccc(NC(=O)N(Cc2ccc(C)cc2)Cc2ccccn2)cc1 | -0.8 | 3.6 | -0.7 | -1.0 | x | x | x
O=C(CN1C(=O)/C(=C2/SC(=S)N(CCS(=O)(=O)O)C2=O)c2ccccc21)Nc1cccc(C(F)(F)F)c1 | 3.0 | 2.9 | 42.1* | -2.3 | 13.8* | 4.7 | 2.1
O=C(NCC(O)c1ccc([N+](=O)[O-])cc1)Nc1ccccc1 (configuration not stated) | -2.0 | 5.2 | 27.2* | -0.1 | 46.2* | -7.2 | 21.3*
CCCCC#Cc1cncc(C(=O)NN)c1 | 3.6 | 2.0 | 5.7* | 0.5 | 2.5 | 6.4 | 5.9
O=[N+]([O-])c1ccc2nc(SCc3cn4ccccc4n3)[nH]c2c1 | -1.6 | 1.6 | 17.4* | 0.8 | 35.2* | -2.8 | 21.4*
CN(CC(=O)Nc1ccc(Cl)cc1)CC(=O)Nc1cccc(Br)c1 | -2.1 | 0.1 | 29.9* | 0.2 | 49.3* | 7.3 | 28.5*
COc1ccccc1NC(=O)c1nnn(CC(=O)Nc2cccc(SC)c2)c1N | -2.1 | 10.7 | 6.0* | 1.8 | 7.6* | -2.2 | 14.6
CCCCNc1cccc2c1S(=O)(=O)N[C@H](C)CO2 | x | 0.2 | x | -0.9 | x | x | x
COc1cc(Cn2c3ccc(NC(=S)NCc4ccc(C)cc4)cc3c(=O)n2C)ccc1F | -0.1 | -4.0 | 7.9* | -1.1 | 27.8* | 1.4 | 16.4
O=C(Cn1c2[n+](c3ccc(C(F)(F)F)cc31)CCCCC2)Nc1ccccc1 | -4.0 | -1.9 | 28.2* | -1.1 | 35.4* | -5.8 | 16.6
O=C1c2cccc(O)c2C(=O)c2c(O)cccc21 | x | -7.5 | x | x | x | x | x
O=C(Nc1c(-c2ccc(F)c(F)c2)nc2ncccn12)C1CC1 | x | 0.9 | x | x | x | x | x
Cc1ccc(NC(=O)Cc2ccc(OC(F)F)cc2)c(S(=O)(=O)N2CCOCC2)c1 | x | -5.5 | x | x | x | x | x
CCN(Cc1ccccc1)C(=O)Nc1c(Cl)cccc1Cl | x | 12.7 | x | -0.1 | x | x | x

Source: PubChem BioAssay
